Screens (PubChem)
Bfl-1 A1 inh: inhibitors of the anti-apoptotic protein A1, read as caspase activation; MEF A1-2A-BIM cells, Caspase-Glo 3/7 luminescence, 3 h; percent of clofoctol response, vehicle zero; caspase activation, % (test concentration not listed); hit rate 0.066% among 330,000;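 active = over half of replicate activation scores above 10%, or exactly half above 10 with the replicate mean above 10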
T cruzi inh: blocks replication of Trypanosoma cruzi; T. cruzi beta-gal in NIH3T3, luminescence, 90 h; inhibition, % (no concentration beside the values); hit rate 1.4% among 300,000;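 active = mean inhibition across valid replicates above about 55%, limit read from the data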;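 note: signal also drops with host cell toxicity which is not excluded here; 0% = plate median of DMSO wells and 100% = zero luminescence signal; higher percent means less beta-gal luminescence so fewer parasites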
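Assay system: NIH/3T3 fibroblasts plus reporter T. cruzi. Amount: NIH/3T3 cells, 5,000 per well. Buffer or medium: DMEM, 2% fetal bovine serum. Doses: compound pinned at 50 nL/well, DMSO. Schedule: ≥90 h infection period, 3 h prior cell attachment. Signal: luminescent β-galactosidase signal after 60 min lysis. Read-out: parasite load inhibition, %.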
TAG inh: inhibitors of triacylglycerol accumulation; H9c2 cells, Nile Red lipid (TAG) fluorescence; cells loaded with 200 µM oleic acid; inhibition, % at 12.5 µM; hit rate 0.66% among 230,000; AID 651582;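 active = pattern-corrected inhibition of lipid staining of at least 50% with the nuclear-stain viability signal not falling by more than 50%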;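 note: 0% = DMSO wells and 100% = triacsin C control wells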
Calb FLC: C. albicans growth modulation with fluconazole; growth inhibition, % (concentration not given with the values); hit rate 0.57% among 300,000; AID 1979; C. albicans CaCi-2 + fluconazole, Alamar Blue growth, 48 h;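 active = growth inhibition above about 58% in most replicates, limit read from the data, passing the limit was not always enough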;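 note: all wells also contain fluconazole at 8 µg/ml as a sub-toxic cotreatment; 0% = median of DMSO wells and 100% = median of geldanamycin control wells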
CSC inhib: cancer stem cell inhibition; AID 2717; cancer stem cell-like cells viability, luminescence; inhibition, % at 7.5 µM; hit rate 1.1% among 300,000; in the data active = inhibition above about 75%; tested in HMLE shEcad cells
Beta cell apopt: beta cell apoptosis inhibition | INS-1E cytokine-induced death, ATP luminescence, 48 h; percent of positive-control rescue, neutral wells zero | protection from apoptosis, % (test concentration not listed) | hit rate 0.8% among 300,000 | AID 435005;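 active = Every replicate reaches about 75%, or at least half do and their mean reaches it too, limit read from the data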;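 note: 0% = cytokine-treated negative control wells and 100% = positive control rescue; higher means more ATP so stronger rescue from cytokine killing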
An asterisk follows results filed as active; u = inconclusive; x = not tested or not shown. The list is not random: actives were taken first. Their share in the collection is about 3.1%.

SMILES | Bfl-1 A1 inh | T cruzi inh | TAG inh | Calb FLC | CSC inhib | Beta cell apopt
CCC(C)(C)NC(=O)c1cc(C(=O)OC)cc([N+](=O)[O-])c1 | -0.6 | 4.6 | x | -1.3 | -6.5 | -4.6
CC1(C)CN(c2ccc(Br)cc2)C(=O)[C@H]1CC(=O)Nc1ccccc1 | x | x | -2.4 | x | x | x
COc1cc2c(c(OC)c1OC)-c1ccc(OC)c(=O)cc1[C@@H](NC(C)=O)CC2 | 0.7 | 22.0 | 36.7 | -0.4 | 49.0 | 38.1
CC1(C)CC2CC(C)(CN2C(=O)c2ccc([N+](=O)[O-])cc2)C1 (stereo not given) | 0.8 | -5.3 | -16.1 | -12.3 | -8.0 | 0.0
CCOC(=O)c1sc(NC(=O)Nc2ccccc2)cc1C | -10.0 | 54.1 | x | u | 33.1 | 15.6
O=C(Cc1ccccc1[N+](=O)[O-])NCC1(c2cccc3c2OCO3)OCCO1 | x | x | 1.4 | x | x | x
NC(=S)N/N=C/c1cccc(/C=N/NC(N)=S)c1 | 0.6 | -4.0 | 9.5 | 29.0 | -2.1 | 3.6
Cc1ccc(CNC(=O)[C@H](Cc2ccccc2)NC(=O)C2CCNCC2)cc1 | 0.0 | 0.3 | x | x | -5.5 | -4.5
COc1ccc2c(c1)sc1nc(-c3ccccc3)cn12 | -10.4 | 4.6 | 44.7 | -12.6 | 91.4* | 34.8
O=C1c2ccccc2-c2onc3ccc(N4CCCC4)c1c23 | x | 46.0 | 11.2 | 78.8 | x | x
CC(=O)N1CCN(C(=O)COc2ccc3oc4c(c3c2)CCCC4)CC1 | -0.3 | -4.0 | 6.4 | 3.9 | -13.2 | -0.3
O=C(COC(=O)Cc1ccc(Br)cc1)NCc1ccc2c(c1)OCO2 | x | x | 3.5 | x | x | x
Cc1c(C)n(CCCN(C)C)c2ncnc(NCc3ccccc3)c12 | 0.3 | 55.2* | x | -1.7 | -5.9 | -4.5
COc1ccc2c(-c3ccc(OCCN4CCCCC4)cc3)c(-c3ccccc3OC)sc2c1 | x | x | 33.2 | x | x | x
O=C(CSc1nnc(COc2ccc(Cl)cc2)o1)N1CCCCC1 | 0.2 | 9.8 | x | -4.0 | -0.8 | -3.4
O=C(/C=C/c1ccccc1)NC(NC(=S)Nc1cccc(O)c1)C(Cl)(Cl)Cl (stereo not given) | 0.0 | 1.8 | x | 13.3 | 29.2 | 4.1
O=C(COC(=O)c1cnccn1)N=c1sccn1Cc1ccccc1Cl | 0.4 | -0.3 | 8.4 | -1.0 | -5.0 | -5.8
O=C(Nc1ccccc1N1CCCC1)c1cccc(-c2cc3ccccc3oc2=O)c1 | -5.6 | 12.0 | x | 6.9 | 90.1* | 5.8
O=C(Nc1nc2cc3c(cc2s1)OCCO3)c1cccs1 | -7.6 | 0.3 | -19.3 | -5.5 | 28.4 | 17.6
CCCCOc1ccc(/C=N/NC(=S)Nc2cccc(C)c2C)cc1 | 0.6 | 40.8 | 6.6 | 8.6 | 0.1 | -1.5
COc1cc(C(Nc2ccccn2)c2ccc3ccc(C)nc3c2O)cc(OC)c1O (stereo not given) | -1.4 | 51.8 | x | 112.7* | 69.8 | 2.7
Cc1sc2nc(CSc3ccccc3)nc(N3CCC(C(N)=O)CC3)c2c1C | 0.1 | 19.0 | -2.8 | -8.3 | 20.3 | -0.4
O=C(N/N=C/c1ccc([N+](=O)[O-])s1)c1ccncc1 | -0.2 | 55.6* | x | 3.4 | 9.1 | -51.8
CCn1cc(C(=O)NCc2ccco2)c(=O)c2cc(S(=O)(=O)N3CCc4ccccc4C3)ccc21 | 0.0 | 55.7* | x | 11.9 | 41.7 | 4.6
COc1ccc(CNC[C@@H](CCCCN(C)Cc2ccc(OC)cc2)N2C[C@H](c3ccccc3)N(CCc3ccc(Cl)c(Cl)c3)C(=O)C2=O)cc1 | 1.5 | 25.1 | 128.8 | 16.6 | 106.6* | 98.6*
SMILES | Bfl-1 A1 inh | T cruzi inh | TAG inh | Calb FLC | CSC inhib | Beta cell apopt
COc1cccc(-c2sc3cc(OC)c(OC)cc3c2-c2ccc(OCCN3CCCCC3)cc2)c1 | x | x | 91.9* | x | x | x
O=[N+]([O-])c1ccc(-c2nc(C(Cl)Cl)c3ccccc3n2)cc1 | 1.2 | 30.7 | 111.9* | 46.0 | 96.9* | 94.0*
CCN1CCN(c2ccc(S(=O)(=O)N3CCCCC3)cc2NC(=O)c2ccc([N+](=O)[O-])s2)CC1 | -0.7 | 54.7* | 30.0 | -11.0 | 33.6 | 113.3*
Cc1c(C(=O)Nc2cccnc2Cl)oc2ccccc12 | -2.7 | -3.3 | x | 2.4 | -3.3 | 4.5
CCOC(=O)N1CCN(c2ncnc3c2[nH]c2ccc(F)cc23)CC1 | -0.5 | 0.0 | -50.7 | 2.0 | 3.5 | 76.1*
CC1CCN(S(=O)(=O)c2cn(CC(=O)N3CCN(c4cccc(C(F)(F)F)c4)CC3)cn2)CC1 | x | 3.5 | x | -1.5 | x | x
O=C(NNC(=O)c1ncc(Cl)c(Cl)c1Cl)c1ccc(F)cc1 | 0.5 | -15.8 | -0.3 | -1.4 | -9.8 | -1.1
NC(=O)COC(=O)C1CSC2(c3ccc(F)cc3)CCC(=O)N12 (stereo not given) | -0.2 | -1.9 | x | -1.9 | -10.0 | 3.5
Cc1noc(C)c1NC(=O)Nc1cccc2c1O[C@H](CN(C)S(=O)(=O)c1cccs1)[C@@H](C)CN([C@H](C)CO)C2=O | 0.6 | x | 1.1 | x | x | -4.0
CC(C)(C)n1[nH]c2c3c(ccc2c1=O)C(=O)c1ccccc1C3=O | -0.3 | 1.2 | 33.3 | 7.2 | 48.3 | 85.8*
CCCc1nc2oc3c(NCCCN(C)C)ncnc3c2c2c1CCCC2 | 0.8 | 25.0 | 62.7* | -2.2 | 54.3 | 0.0
CCN(CC)CCN(C(=O)c1ccc(S(=O)(=O)N(C)C2CCCCC2)cc1)c1nc2ccc(OC)cc2s1 | -0.6 | 64.6* | 20.1 | -5.7 | 3.9 | -1.3
C=C[C@@H]1c2cc(C)ccc2N(S(=O)(=O)c2ccc(C)cc2)[C@H](c2ccc(OC(C)=O)cc2)C1(C#N)C#N | 1.3 | x | 26.3 | x | 113.3* | 16.9
O=C(NC(=S)Nc1ccc(Oc2ccccc2)cc1)c1ccc(Cl)cc1 | -0.5 | 61.9* | x | -3.8 | 59.2 | -7.7
CN(CCCC(=O)NCc1ccc2c(c1)OCO2)S(=O)(=O)c1ccc([N+](=O)[O-])cc1 | 0.0 | 40.3 | 14.8 | -4.9 | 0.6 | -5.4
O=C(c1ccc2c(c1)OCO2)N1CCC2(CC1)Oc1ccc(Cl)cc1C(=O)C21CC(c2cccnc2)=NO1 (stereo not given) | 0.8 | 15.1 | -6.2 | 83.8* | -8.0 | -5.3
O=C(Nc1nc(-c2ccc(F)cc2)cs1)C1CCN(C(=O)c2ccc(F)cc2)CC1 | 1.1 | 55.0* | -2.1 | -1.0 | 18.9 | -5.2
CCOC(=O)c1ccc(NC(=O)CCOc2ccccc2)cc1 | -0.2 | -5.5 | 8.1 | 10.6 | 0.6 | -4.5
COc1ccccc1C(=O)NCC(=O)OCc1nnc(-c2ccccc2)o1 | x | x | -4.1 | x | x | x
Cc1ccc(NS(=O)(=O)c2ccc(C)c(C(=O)Nc3ccc(S(=O)(=O)Nc4onc(C)c4C)cc3)c2)cc1 | x | x | 0.7 | x | x | x
